Results reported in ChEMBL document CHEMBL1143798, “Pyrimido[4,5-c]quinolin-1(2H)-ones as a novel class of antimitotic agents: Synthesis and in vitro cytotoxic activity” (Eur J Med Chem, 2007).
pIC50: −log10 of the molar value.

Columns and labels:
HT-29 = test: Cytotoxicity against human HT29 cells by MTT assay; assay type: functional, cell-based
Procedure, shortened: (§1)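 Cells grown in DMEM with 10% FBS and antibiotics at 37 °C, 5% CO2, seeded ~5000/well; compound in DMSO added after 24 h, 72 h exposure. MTT (1 mg/mL final, serum- and phenol-red-free DMEM) 4 h, formazan dissolved in 2-propanol, OD 550 nm (ref 690 nm). IC50 = concentration halving OD vs untreated; mean of three independent experiments with SD; doxorubicin positive control.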

MDA-MB-231 = test: Cytotoxicity against human MDA-MB-231 cells by MTT assay; assay type: functional, cell-based; procedure, shortened: as §1
HT-1080 [1] = test: Cytotoxicity against human HT1080 cells by MTT assay; assay type: functional, cell-based; procedure, shortened: as §1
HT-1080 [2] = test: Induction of apoptosis in human HT1080 cells by flow cytometer; assay type: functional
Procedure, shortened: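 HT-1080 cells incubated 36 h, ethanol-fixed (50%) and stained with RNase-containing propidium iodide; apoptosis estimated by flow cytometry as sub-diploid peak in DNA-content histogram, expressed as percentage of total events collected.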

HT-1080 [3] = test: Cell cycle arrest in human HT1080 cells by accumulation at G0/G1 phase at 5 uM after 36 hrs; assay type: functional
Procedure, shortened: (§2)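 HT-1080 fibrosarcoma cells exposed 36 h, then trypsinized, PBS-washed, fixed in 50% ethanol and stained with propidium iodide containing RNase; DNA content measured by flow cytometry and cell-cycle phase distribution (G0/G1, S, G2/M) determined from DNA histograms.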

HT-1080 [4] = test: Cell cycle arrest in human HT1080 cells by accumulation at G2/M phase at 5 uM after 36 hrs; assay type: functional; procedure, shortened: as §2
HT-1080 [5] = test: Cell cycle arrest in human HT1080 cells by accumulation at S phase at 5 uM after 36 hrs; assay type: functional; procedure, shortened: as §2
HT-1080 [6] = test: Inhibition of tubulin polymerization in human HT1080 cells after 36 hrs by Western analysis; assay type: functional, cell-based
Procedure, shortened: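 Cells lysed in 20 mM Tris-HCl pH 6.8, 1 mM MgCl2, 2 mM EGTA, 0.5% NP-40 with protease/phosphatase inhibitors; spun 13,000 × g 10 min to separate soluble from polymerized tubulin pellet; fractions run on 10% SDS-PAGE, anti-α-tubulin Western blot.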

| Structure (SMILES) | pIC50 (HT-29) | pIC50 (MDA-MB-231) | pIC50 (HT-1080 [1]) | Activity (HT-1080 [2]) | Activity (HT-1080 [3]) | Activity (HT-1080 [4]) | Activity (HT-1080 [5]) | Activity (HT-1080 [6]) |
| --- | --- | --- | --- | --- | --- | --- | --- | --- |
| Nn1c(-c2ccc(Cl)cc2)nc2c(-c3ccc(Br)cc3)nc3ccccc3c2c1=O | 4.63 | 4.47 | 4.97 | – | – | – | – | – |
| Nn1c(-c2ccccc2)nc2c(-c3ccc(Cl)cc3)nc3ccc(Cl)cc3c2c1=O | 5.33 | 4.80 | 5.54 | 2.21% | 50.68% | 22.46% | 26.86% | – |
| Nn1c(-c2ccccc2)nc2c(-c3ccc(Br)cc3)nc3ccccc3c2c1=O | 4.05 | < 4.00 | 4.32 | – | – | – | – | – |
| Nn1c(-c2ccc(Cl)cc2)nc2c(-c3ccc(Cl)cc3)nc3ccccc3c2c1=O | 4.74 | 4.26 | 5.16 | – | – | – | – | – |
| Cc1nc2c(-c3ccc(Cl)cc3)nc3ccc(Cl)cc3c2c(=O)n1N | 4.28 | < 4.00 | 4.46 | – | – | – | – | – |
| Cc1nc2c(-c3ccc(Cl)cc3)nc3ccccc3c2c(=O)n1N | < 4.00 | < 4.00 | < 4.00 | – | – | – | – | – |
| Nn1c(-c2ccc(Cl)cc2)nc2c(-c3ccc(Cl)cc3)nc3ccc(Cl)cc3c2c1=O | 5.71 | 5.74 | 5.91 | 7.62% | 57.25% | 31.49% | 11.26% | Dose-dependent effect |
| COc1cccc2c1C(=O)c1c(O)c3c(c(O)c1C2=O)C[C@@](O)(C(=O)CO)C[C@@H]3O[C@H]1C[C@H](N)[C@H](O)[C@H](C)O1 [DOXORUBICIN] | 6.46 | 7.52 | 7.66 | – | – | – | – | – |
| Cc1nc2c(-c3ccc(Br)cc3)nc3ccccc3c2c(=O)n1N | 4.11 | < 4.00 | 4.35 | – | – | – | – | – |
| Nn1c(-c2ccccc2)nc2c(-c3ccc(Br)cc3)nc3ccc(Cl)cc3c2c1=O | 5.67 | 4.86 | 5.83 | 5.51% | 45.78% | 26.22% | 28% | – |
| Nn1c(-c2ccc(Cl)cc2)nc2c(-c3ccc(Br)cc3)nc3ccc(Cl)cc3c2c1=O | 5.55 | 5.54 | 5.74 | 9.14% | 49.76% | 27.75% | 22.48% | – |
| Nn1c(-c2ccccc2)nc2c(-c3ccc(Cl)cc3)nc3ccccc3c2c1=O | < 4.00 | < 4.00 | 4.64 | – | – | – | – | – |
